The text below walks through data of ChEMBL document CHEMBL1150857, “Dendocarbins A--N, new drimane sesquiterpenes from the nudibranch Dendrodoris carbunculosa” (J Nat Prod, 2001).

What all share (assay type): functional, cell-based
Assay [1] has as its system P388. Kind of assay: Cytotoxicity against drug-sensitive mouse P388 cells. An outline of the steps: (§1)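 Murine leukemia P388 lines were tested: the drug-sensitive strain (P388/S), the adriamycin-resistant line (P388/ADR) and the vincristine-resistant line (P388/VCR). Cytotoxicity was expressed as IC50.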
Assay [2] has as its system P388. The assay is described as follows: Cytotoxicity against vincristine-resistant mouse P388 cells in absence of 0.004 ug/mL vincristine. An outline of the steps: as §1
The subject of assay [3] is P388. Kind of assay: Cytotoxicity against vincristine-resistant mouse P388 cells in presence of 0.004 ug/mL vincristine.
Assay [4] relates to P388. The assay is described as follows: Cytotoxicity against adriamycin-resistant mouse P388 cells in absence of 0.1 ug/mL adriamycin. The procedure, abridged:
as §1

For assay [5], the system named is P388. Kind of assay: Cytotoxicity against adriamycin-resistant mouse P388 cells in presence of 0.1 ug/mL adriamycin.

Values after ≈ are worked out from the molar mass of the structure shown. A value given as a limit tells only on which side of the number the result lay.

The term IC50 denotes the concentration that inhibits the measured activity by half.

Turning to `CC(=O)O[C@@H]1OC(=O)C2=CC[C@H]3C(C)(C)CCC[C@]3(C)[C@H]21`, the IC50 in the assay with P388 [1] was 10.2 mg/L (≈ 34.9 µM); in the assay on P388 [2], 10.2 mg/L (≈ 34.9 µM); in the assay with P388 [3] it was 9 mg/L; with P388 [4], 8 mg/L; with P388 [5], 10.1 mg/L.
For `CC1(C)CCC[C@]2(C)C3=C(CC[C@@H]12)C(=O)O[C@@H]3O`, the half-maximal inhibitory concentration (IC50) was 3.2 mg/L (≈ 12.8 µM) in the assay on P388 [1]; 2.5 mg/L (≈ 9.99 µM) in the assay on P388 [2]; 2.5 mg/L in the assay with P388 [3]; 2.5 mg/L in the assay on P388 [4]; 2.5 mg/L in the assay with P388 [5].
`CC1(C)CCC[C@]2(C)C3=C(C(=O)OC3O)[C@H](O)C[C@@H]12` (mixture of isomers) [DENDOCARBIN L/DENDOCARBIN M]: the IC50 in the assay with P388 [1], in the assay on P388 [2], with P388 [3], with P388 [4] and in the assay on P388 [5] was over 25 mg/L each time.
For the compound `CC1(C)CCC[C@]2(C)[C@@H]3C(=CC[C@@H]12)C(=O)O[C@H]3O` [DENDOCARBIN A], the IC50 in the assay with P388 [1], in the assay with P388 [2], in the assay on P388 [3], in the assay with P388 [4] and in the assay with P388 [5] was over 25 mg/L in each case.
On to `CC1(C)C[C@H](O)C[C@]2(C)[C@H]3C(=O)OCC3=CC[C@@H]12` [DENDOCARBIN B], for which the IC50 was 11.5 mg/L (≈ 45.9 µM) in the assay with P388 [1]; 10.2 mg/L (≈ 40.7 µM) in the assay on P388 [2]; 9 mg/L in the assay on P388 [3]; 7 mg/L in the assay on P388 [4]; 10.5 mg/L with P388 [5].
The like results for `CC1(C)CCC[C@]2(C)[C@@H]3C(=C[C@H](O)[C@@H]12)CO[C@H]3O` [DENDOCARBIN C] were, in that order, over 25 mg/L, over 25 mg/L, over 25 mg/L, over 25 mg/L and over 25 mg/L.
Taken in the same sequence, the figures for `CC1(C)CCC[C@]2(C)[C@H]3[C@H](O)OC(=O)[C@@]3(O)CC[C@@H]12` [DENDOCARBIN D] were 15 mg/L (≈ 55.9 µM), 16 mg/L (≈ 59.6 µM), 14 mg/L, 16 mg/L and 16 mg/L.
In the case of `CC1(C)[C@@H](O)CC[C@]2(C)[C@H]3C(=O)OC(=O)C3=CC[C@@H]12` [DENDOCARBIN E], the IC50 with P388 [1] was over 25 mg/L; in the assay with P388 [2], 22.5 mg/L (≈ 85.1 µM); in the assay on P388 [3], over 25 mg/L; in the assay on P388 [4], 19 mg/L; in the assay on P388 [5], over 25 mg/L.
In the case of `C[C@@]1(CO)CCC[C@]2(C)[C@H]3C(=O)OC(=O)C3=CC[C@@H]12` [DENDOCARBIN F], the IC50 in the assay with P388 [1] was over 25 mg/L; with P388 [2], over 25 mg/L; with P388 [3] it was over 25 mg/L; in the assay on P388 [4], over 25 mg/L; with P388 [5], 22 mg/L.
Take `CC1(C)CCC[C@]2(C)[C@H]3C(=O)OC(=O)C3=C[C@H](O)[C@@H]12` [DENDOCARBIN G]: the IC50 in the assay with P388 [1], with P388 [2], in the assay on P388 [3], with P388 [4] and with P388 [5] was over 25 mg/L each time.
Regarding `CC1(C)CCC[C@]2(C)[C@H]3C(=O)OC(=O)C3=CC[C@@H]12` [DENDOCARBIN H], the IC50 in the assay with P388 [1] was 10.8 mg/L (≈ 43.5 µM); in the assay on P388 [2], 10.1 mg/L (≈ 40.7 µM); in the assay on P388 [3], 8 mg/L; in the assay with P388 [4], 10.1 mg/L; in the assay with P388 [5], 10.5 mg/L.
With `CCOC1OC(=O)C2=C1[C@@H](O)C[C@H]1C(C)(C)CCC[C@]21C` (stereo not given in full) [DENDOCARBIN I], the IC50 in the assay on P388 [1] amounted to 10 mg/L (≈ 34 µM); in the assay on P388 [2] it was 10.2 mg/L (≈ 34.6 µM); with P388 [3], 10.2 mg/L; in the assay on P388 [4], 8 mg/L; with P388 [5] it was 10 mg/L.
`CCO[C@H]1OC(=O)C2=C1[C@@]1(C)CCCC(C)(C)[C@@H]1C[C@H]2O` [DENDOCARBIN J]: the IC50 in the assay with P388 [1] amounted to 17 mg/L (≈ 57.7 µM); with P388 [2], 4 mg/L (≈ 13.6 µM); in the assay with P388 [3], 4 mg/L; in the assay on P388 [4], 11 mg/L; with P388 [5], 8 mg/L.
In the case of `CCO[C@@H]1OC(=O)C2=C1[C@@]1(C)CCCC(C)(C)[C@@H]1C[C@H]2O` [DENDOCARBIN K], the IC50 in the assay with P388 [1] came out at 10.5 mg/L (≈ 35.7 µM); in the assay on P388 [2], 10.5 mg/L (≈ 35.7 µM); with P388 [3], 9 mg/L; in the assay with P388 [4], 9 mg/L; in the assay on P388 [5], 10.5 mg/L.
Turning to `CC1(C)CCC[C@]2(C)[C@H]3[C@H](O)OC[C@]34O[C@@H]4[C@H](O)[C@@H]12` [DENDOCARBIN N], the IC50 in the assay on P388 [1], in the assay with P388 [2], in the assay with P388 [3], in the assay with P388 [4] and in the assay with P388 [5] was over 25 mg/L in each case.
As for `CC1(C)CCC[C@]2(C)[C@@H]3C(=CC[C@@H]12)CO[C@H]3O` [ISODRIMENINOL], the IC50 in the assay with P388 [1] is 13 mg/L (≈ 55 µM); in the assay with P388 [2], 22 mg/L (≈ 93.1 µM); in the assay on P388 [3], over 25 mg/L; in the assay on P388 [4], 18 mg/L; in the assay on P388 [5], 18 mg/L.
